According to ChEMBL document CHEMBL1130024, “Synthesis and structure-activity relationships of 17beta-substituted 14beta-hydroxysteroid 3-(alpha-L-rhamnopyranoside)s: steroids that bind to the digitalis receptor” (J Med Chem, 1997):
pIC50: −log10 of the molar value.

Tested on: not listed separately; call rule not given here
Experiment: Concentration that inhibits binding of [3H]ouabain against Digitalis receptor in dog heart microsomes; Not active at a concentration > 100 uM
Parameters: species or system Canis lupus familiaris, Microsome

SMILES	IC50
C[C@@H]1O[C@@H](O[C@H]2CC[C@@]3(C)[C@H](CC[C@@H]4[C@@H]3CC[C@]3(C)[C@@H]5CC[C@]43OC(=O)C5)C2)[C@H](O)[C@H](O)[C@H]1O	Not Active

Molecular target: Sodium/potassium-transporting ATPase subunit alpha-1 (Canis lupus familiaris, UniProt P50997)
Experiment: Inhibition of [3H]ouabain binding to Digitalis receptor in dog heart microsomes
Outline: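 Radioligand competition assay in dog heart muscle microsomes (membrane preparation), measuring [³H]ouabain binding with the test steroids present. Steroids were added in ethanol.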

SMILES	pIC50
C[C@@H]1O[C@@H](O[C@H]2CC[C@@]3(C)[C@H](CC[C@@H]4[C@@H]3CC[C@]3(C)[C@@H](CCC(=O)O)CC[C@]43O)C2)[C@H](O)[C@H](O)[C@H]1O	6.64
C[C@H]1O[C@@H](O[C@H]2[C@@H](O)C[C@H](O[C@H]3[C@@H](O)C[C@H](O[C@H]4CC[C@@]5(C)[C@H](CC[C@@H]6[C@@H]5CC[C@]5(C)[C@@H](C7=CC(=O)OC7)CC[C@]65O)C4)O[C@@H]3C)O[C@@H]2C)C[C@H](O)[C@@H]1O [DIGITOXIN]	8.10
C[C@@H]1O[C@@H](O[C@H]2CC[C@@]3(C)[C@H](CC[C@@H]4[C@@H]3CC[C@]3(C)[C@H](C(O)C[N+](=O)[O-])CC[C@]43O)C2)[C@H](O)[C@H](O)[C@H]1O (some centres not stated)	5.33
C[C@@H]1O[C@@H](O[C@H]2CC[C@@]3(C)[C@H](CC[C@@H]4[C@@H]3CC[C@]3(C)[C@@H](CCO)CC[C@]43O)C2)[C@H](O)[C@H](O)[C@H]1O	6.18
CC1OC(O[C@H]2CC[C@@]3(C)[C@H](CC[C@@H]4[C@@H]3CC[C@]3(C)[C@@H](CCN)CC[C@]43O)C2)C(O)C(O)C1O (some centres not stated)	5.72
COC(C[N+](=O)[O-])[C@H]1CC[C@]2(O)[C@@H]3CC[C@@H]4C[C@@H](O[C@@H]5O[C@@H](C)[C@H](O)[C@@H](O)[C@H]5O)CC[C@]4(C)[C@H]3CC[C@]12C (some centres not stated)	7.52
C[C@@H]1O[C@@H](O[C@H]2CC[C@@]3(C)[C@H](CC[C@@H]4[C@@H]3CC[C@]3(C)[C@@H](/C=C/C(=O)O)CC[C@]43O)C2)[C@H](O)[C@H](O)[C@H]1O	7.89
C[C@@H]1O[C@@H](O[C@H]2CC[C@@]3(C)[C@H](CC[C@@H]4[C@@H]3CC[C@]3(C)[C@@H](/C=C/[N+](=O)[O-])CC[C@]43O)C2)[C@H](O)[C@H](O)[C@H]1O	8.08
C[C@@H]1O[C@@H](O[C@H]2CC[C@@]3(C)[C@H](CC[C@@H]4[C@@H]3CC[C@]3(C)[C@@H](CC[N+](=O)[O-])CC[C@]43O)C2)[C@H](O)[C@H](O)[C@H]1O	7.34
C[C@@H]1O[C@@H](O[C@H]2CC[C@@]3(C)[C@H](CC[C@@H]4[C@@H]3CC[C@]3(C)[C@@H]5CC[C@]43OC5)C2)[C@H](O)[C@H](O)[C@H]1O	5.66
C[C@@H]1O[C@@H](O[C@H]2CC[C@@]3(C)[C@H](CC[C@@H]4[C@@H]3CC[C@]3(C)[C@@H](C(O)CN)CC[C@]43O)C2)[C@H](O)[C@H](O)[C@H]1O (some centres not stated)	5.49
